According to ChEMBL document CHEMBL3351839, “Design, synthesis, in silico molecular docking and biological evaluation of novel oxadiazole based thiazolidine-2,4-diones bis-heterocycles as PPAR-γ agonists” (Eur J Med Chem, 2014):
The source made the active and inactive calls. The calls are words filed in the database; no cut-off is given here.

Assays:
Rattus norvegicus [1] = organism: Rattus norvegicus; assay: Hepatoprotective effect in streptozotocin induced diabetic Albino Wistar rat model assessed as reduction in serum ALP level; assay type: functional, organism-based
In short: (§1)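 Serum from STZ-diabetic rats (60 mg/kg i.p.) after oral treatment in 0.25% CMC. AST and ALT measured by the Reitman–Frankel method; ALP by the Walter–Schult method with p-nitrophenyl phosphate substrate.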

Rattus norvegicus [2] = organism: Rattus norvegicus; assay: Hepatoprotective effect in streptozotocin induced diabetic Albino Wistar rat model assessed as reduction in serum ALT level; assay type: functional, organism-based; in short: as §1
[3] = biological target: Voltage-gated inwardly rectifying potassium channel KCNH2 (Homo sapiens, UniProt Q12809); assay: Inhibition of human ERG
Rattus norvegicus [4] = assay: Antidiabetic activity in streptozotocin induced diabetic Albino Wistar rat model assessed as reduction in blood glucose level measured 90 mins after insulin dosing by insulin tolerance test; assay type: functional, organism-based
In short: (§2)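 STZ-diabetic rats (60 mg/kg i.p.; glucose >250 mg/dL on day 3) given compound orally as 0.25% CMC suspension, then oral glucose tolerance and insulin tolerance tests, blood glucose followed over time. Groups: normal control, normal + compound, diabetic control, treated diabetic. Mean ± SEM of five observations; one-way ANOVA, Dunnett's t test.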

3T3-L1 = assay: Increase in PPARgamma gene expression in mouse 3T3L1 cells at 10 uM incubated for 24 hrs by real-time PCR method relative to untreated control; assay type: functional
In short: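 3T3-L1 cells in DMEM with 10% calf serum, seeded 24 h ahead in 24-well plates, exposed to 10 µM compound 24 h at 37 °C, 5% CO2; DMSO vehicle as negative control. RNA extracted, reverse transcribed, qPCR in triplicate, repeated twice; relative PPAR-γ transcript by Ct method normalised to β-actin.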

Rattus norvegicus [5] = organism: Rattus norvegicus; assay: Toxicity in streptozotocin induced diabetic Albino Wistar rat model assessed as induction of centrizonal triad inflammation measured 5 hrs post dose by haematoxylin and eosin staining based microscopy; assay type: organism-based; conditions: in vivo
Rattus norvegicus [6] = organism: Rattus norvegicus; assay: Hepatoprotective effect in streptozotocin induced diabetic Albino Wistar rat model assessed as reduction in serum AST level; assay type: functional, organism-based; in short: as §1
Rattus norvegicus [7] = assay: Antidiabetic activity in streptozotocin induced diabetic Albino Wistar rat model assessed as blood glucose level dosed orally at equimolar dose of Pioglitazone by glucose oxidase method; assay type: functional
In short: (§3)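 STZ 60 mg/kg i.p. (freshly made in 0.1 M citrate buffer pH 4.5) to overnight-fasted rats, 5% glucose to drink overnight; diabetic if blood glucose >250 mg/dL on day 3. […] Mean ± SEM, n=5; one-way ANOVA with Dunnett's t test.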

Rattus norvegicus [8] = organism: Rattus norvegicus; assay: Antidiabetic activity in streptozotocin induced diabetic Albino Wistar rat model assessed as reduction in blood glucose level by oral glucose tolerance test; assay type: functional, organism-based; in short: as §2
Rattus norvegicus [9] = assay: Toxicity in normal Albino Wistar rat assessed as increase in body weight dosed for 15 days; assay type: organism-based; conditions: in vivo, 360 h
In short: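 Normal and STZ-diabetic Wistar rats (STZ 60 mg/kg i.p.) dosed orally daily for 15 days in 0.25% CMC suspension; body weight compared with normal and diabetic controls. Mean ± SEM, n=5; one-way ANOVA with Dunnett's t test.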

Rattus norvegicus [10] = organism: Rattus norvegicus; assay: Toxicity in streptozotocin induced diabetic Albino Wistar rat model assessed as induction of portal triad inflammation measured 5 hrs post dose by haematoxylin and eosin staining based microscopy; assay type: organism-based; conditions: in vivo
Rattus norvegicus [11] = organism: Rattus norvegicus; assay: Toxicity in streptozotocin induced diabetic Albino Wistar rat model assessed as induction of sinusoidal space dilation measured 5 hrs post dose by haematoxylin and eosin staining based microscopy; assay type: organism-based; conditions: in vivo
Rattus norvegicus [12] = assay: Antidiabetic activity in streptozotocin induced diabetic Albino Wistar rat model assessed as blood glucose level at 36 mg/kg, po by glucose oxidase method; assay type: functional; in short: as §3

Sequence of Voltage-gated inwardly rectifying potassium channel KCNH2 (Q12809 whole entry): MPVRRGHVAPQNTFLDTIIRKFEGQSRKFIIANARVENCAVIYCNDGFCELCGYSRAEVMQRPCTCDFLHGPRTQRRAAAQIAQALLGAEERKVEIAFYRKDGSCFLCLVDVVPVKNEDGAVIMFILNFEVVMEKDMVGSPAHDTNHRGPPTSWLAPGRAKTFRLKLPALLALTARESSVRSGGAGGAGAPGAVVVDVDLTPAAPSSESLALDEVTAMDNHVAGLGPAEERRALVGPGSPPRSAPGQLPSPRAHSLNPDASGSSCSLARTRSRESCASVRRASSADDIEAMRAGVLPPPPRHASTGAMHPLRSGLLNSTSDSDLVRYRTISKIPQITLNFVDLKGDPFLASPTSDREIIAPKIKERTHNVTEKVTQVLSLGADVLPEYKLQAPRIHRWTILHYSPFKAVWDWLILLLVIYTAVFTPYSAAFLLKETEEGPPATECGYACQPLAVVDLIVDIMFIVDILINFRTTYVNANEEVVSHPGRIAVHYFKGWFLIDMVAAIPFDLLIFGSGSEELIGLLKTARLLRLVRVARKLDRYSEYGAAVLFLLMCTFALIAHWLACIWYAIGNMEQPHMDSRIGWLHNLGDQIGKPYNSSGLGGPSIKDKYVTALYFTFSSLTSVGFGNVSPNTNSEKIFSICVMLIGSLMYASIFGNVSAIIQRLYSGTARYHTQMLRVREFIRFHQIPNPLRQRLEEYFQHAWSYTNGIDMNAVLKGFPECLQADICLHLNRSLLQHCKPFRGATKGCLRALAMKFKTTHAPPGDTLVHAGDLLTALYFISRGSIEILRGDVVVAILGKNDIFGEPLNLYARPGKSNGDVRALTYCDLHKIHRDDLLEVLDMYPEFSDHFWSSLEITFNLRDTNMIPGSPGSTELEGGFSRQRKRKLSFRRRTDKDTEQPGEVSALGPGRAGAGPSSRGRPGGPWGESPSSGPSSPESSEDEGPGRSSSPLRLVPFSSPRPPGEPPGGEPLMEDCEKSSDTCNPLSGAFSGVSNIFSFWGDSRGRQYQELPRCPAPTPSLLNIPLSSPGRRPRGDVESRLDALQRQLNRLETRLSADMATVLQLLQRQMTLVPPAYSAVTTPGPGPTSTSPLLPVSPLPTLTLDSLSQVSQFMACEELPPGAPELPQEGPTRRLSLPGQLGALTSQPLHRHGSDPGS

How did the Activity (Rattus norvegicus [1]) turn out when `O=C1NC(=O)/C(=C\c2ccccc2OCc2nnc(COc3ccc(Cl)cc3Cl)o2)S1` was run?
The Activity was “Active”.

What about the Activity (Rattus norvegicus [2]) of the same compound?
The Activity was “Active”.

And the IC50 [3]?
The IC50 was 29 µM.

What about the Activity (Rattus norvegicus [4]) of the same compound?
Its Activity is “Active”.

And the “fold change (FC)” value (3T3-L1)?
The value was 2.

And the Activity (Rattus norvegicus [5])?
Its Activity is “Non-toxic”.

And the Activity (Rattus norvegicus [6])?
The Activity was “Active”.

What about the Activity (Rattus norvegicus [7]) of the same compound?
Its Activity is 134 mg/dL.

And the Activity (Rattus norvegicus [8])?
Its Activity is “Active”.

And the Activity (Rattus norvegicus [9])?
The Activity was “Non-toxic”.

What about the Activity (Rattus norvegicus [10]) of the same compound?
The Activity was “Non-toxic”.

And the Activity (Rattus norvegicus [11])?
The Activity was “Non-toxic”.

For `CCc1ccc(CCOc2ccc(CC3SC(=O)NC3=O)cc2)nc1` (stereo not drawn) [PIOGLITAZONE], which Activity (Rattus norvegicus [1]) is on record?
The Activity was “Active”.

And the Activity (Rattus norvegicus [2])?
The Activity was “Active”.

And the Activity (Rattus norvegicus [5])?
The Activity was “Toxic”.

What about the Activity (Rattus norvegicus [6]) of the same compound?
The Activity was “Active”.

And the Activity (Rattus norvegicus [12])?
The Activity was 132 mg/dL.

What about the Activity (Rattus norvegicus [10]) of the same compound?
Its Activity is “Non-toxic”.

And the Activity (Rattus norvegicus [11])?
Its Activity is “Toxic”.

Which results are given for `CN(CCOc1ccc(CC2SC(=O)NC2=O)cc1)c1ccccn1` (stereo not drawn) [ROSIGLITAZONE]?
fold change (FC) (3T3-L1): 1; Activity (Rattus norvegicus [12]): 144.2 mg/dL

For `O=C1NC(=O)/C(=C\c2ccccc2OCc2nnc(-c3ccccc3)o2)S1`, which Activity (Rattus norvegicus [1]) is on record?
Its Activity is “Active”.

And the Activity (Rattus norvegicus [2])?
Its Activity is “Active”.

What about the “fold change (FC)” value (3T3-L1) of the same compound?
The value was 2.1.

And the Activity (Rattus norvegicus [5])?
Its Activity is “Non-toxic”.

What about the Activity (Rattus norvegicus [6]) of the same compound?
Its Activity is “Active”.

And the Activity (Rattus norvegicus [7])?
The Activity was 139.6 mg/dL.

And the Activity (Rattus norvegicus [10])?
Its Activity is “Non-toxic”.

And the Activity (Rattus norvegicus [11])?
The Activity was “Non-toxic”.

What does the source list for `COc1cc(/C=C2/SC(=O)NC2=O)ccc1OCc1nnc(-c2ccc(Br)cc2)o1`?
Activity (Rattus norvegicus [1]): Active; Activity (Rattus norvegicus [2]): Active; Activity (Rattus norvegicus [5]): Non-toxic; Activity (Rattus norvegicus [6]): Active; Activity (Rattus norvegicus [7]): 135.2 mg/dL; Activity (Rattus norvegicus [10]): Non-toxic; Activity (Rattus norvegicus [11]): Non-toxic

Which Activity (Rattus norvegicus [1]) does the source give for `COc1cc(/C=C2/SC(=O)NC2=O)ccc1OCc1nnc(-c2ccccc2)o1` here?
Its Activity is “Active”.

What about the Activity (Rattus norvegicus [2]) of the same compound?
The Activity was “Active”.

And the Activity (Rattus norvegicus [5])?
The Activity was “Non-toxic”.

And the Activity (Rattus norvegicus [6])?
The Activity was “Active”.

What about the Activity (Rattus norvegicus [7]) of the same compound?
The Activity was 139.7 mg/dL.

And the Activity (Rattus norvegicus [10])?
The Activity was “Non-toxic”.

And the Activity (Rattus norvegicus [11])?
The Activity was “Non-toxic”.
